Data on 8 compounds can be found in ChEMBL document CHEMBL2321860, “2-Arylpyrazolo[4,3-d]pyrimidin-7-amino derivatives as new potent and selective human A3 adenosine receptor antagonists. Molecular modeling studies and pharmacological evaluation” (J Med Chem, 2013).

The structures appear in SMILES notation. Active and inactive are the calls of the source. No cut-off for these calls is given here.

For assay [1], the system named is HT-29. In words: Antiapoptotic activity against human HT-29 cells assessed as cell viability at 10 uM after 48 hrs by MTT assay in presence of 1 uM oxaliplatin (reference value: 94.9 +/- 1.3%). The class given is functional. The method, boiled down: (§1)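 HT-29 cells in DMEM high glucose with 20% FBS, grown to confluence and serum-starved overnight. Cells were treated for 48 h with oxaliplatin (0.3–100 μM) with or without 10 μM test compound. Viability was read as MTT reduction (1 mg/mL, 2 h, 37 °C), formazan in DMSO, absorbance 580 nm. Output is % of control, quadruplicate on at least three cell batches.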
A general note: Tetrazolium dyes change colour on reduction, which living cells bring about.

For assay [2], the system named is HT-29. The assay is described as follows: Antiapoptotic activity against human HT-29 cells assessed as cell viability at 10 uM after 48 hrs by MTT assay in presence of 0.3 uM oxaliplatin (reference value: 97.6 +/- 0.9%). Type of assay: functional. A digest of the protocol:
as §1

In assay [3] the test system is HT-29. The assay is described as follows: Antiapoptotic activity against human HT-29 cells assessed as cell viability at 10 uM after 48 hrs by MTT assay in presence of 3 uM oxaliplatin (reference value: 92.3 +/- 1.0%). Type of assay: functional. The method, boiled down:
as §1

The target in assay [4] is T1, Adenosine receptor A2b (Homo sapiens) (UniProt P29275).
T1 sequence (whole entry): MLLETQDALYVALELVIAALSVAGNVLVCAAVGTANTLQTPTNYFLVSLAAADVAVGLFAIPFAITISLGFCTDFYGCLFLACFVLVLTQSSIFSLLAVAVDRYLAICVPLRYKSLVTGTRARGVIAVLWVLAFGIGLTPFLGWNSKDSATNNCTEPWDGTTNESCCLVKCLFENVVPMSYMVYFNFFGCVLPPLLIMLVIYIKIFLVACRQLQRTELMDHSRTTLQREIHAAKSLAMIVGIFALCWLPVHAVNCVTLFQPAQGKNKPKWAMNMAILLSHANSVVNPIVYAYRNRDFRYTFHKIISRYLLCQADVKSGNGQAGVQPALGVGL
The assay is described as follows: Inhibition of human A2B adenosine receptor transfected in CHO cells assessed as inhibition of NECA-induced cyclic AMP production at 1 uM after 10 mins by competitive protein binding assay. The class given is cell-based. A digest of the protocol:
(§2)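 Human A2B CHO cells (1 × 10⁶/assay) preincubated 10 min at 37 °C in buffer with adenosine deaminase (2 IU/mL) and Ro 20-1724. Antagonist inhibition of 200 nM NECA-stimulated cAMP measured; reaction stopped with TCA. cAMP quantified by [3H]cAMP competition with adrenal binding protein. IC50 by sigmoid fit, mean SEM of four experiments; % inhibition at 1 μM.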

The subject of assay [5] is HT-29. The assay is described as follows: Antiapoptotic activity against human HT-29 cells assessed as cell viability at 10 uM after 48 hrs by MTT assay in presence of 10 uM oxaliplatin (reference value: 87.2 +/- 0.9%). Type of assay: functional. To be noted: HT-29, 48 h, read-out: Activity. A digest of the protocol: as §1
Assay [6] has as its target T2, Adenosine receptor A1 (Homo sapiens) (UniProt P30542).
T2 sequence (whole entry): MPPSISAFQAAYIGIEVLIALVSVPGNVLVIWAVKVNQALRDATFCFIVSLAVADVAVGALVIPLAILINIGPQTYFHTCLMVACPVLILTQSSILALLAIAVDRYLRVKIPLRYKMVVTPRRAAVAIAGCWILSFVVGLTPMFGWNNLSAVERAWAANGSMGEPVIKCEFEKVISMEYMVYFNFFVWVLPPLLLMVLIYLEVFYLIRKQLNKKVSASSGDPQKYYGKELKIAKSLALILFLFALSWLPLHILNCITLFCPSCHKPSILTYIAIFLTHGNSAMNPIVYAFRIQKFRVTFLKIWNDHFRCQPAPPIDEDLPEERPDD
In words: Displacement of [3H]DPCPX from human A1 adenosine receptor expressed in CHO cells at 1 uM after 120 mins by scintillation counting analysis. The class given is cell-based. Background: Displacement assays read how much labelled ligand stays bound in the presence of the test substance.

Assay [7] addresses T3, Adenosine receptor A2a (Homo sapiens, UniProt P29274). In words: Displacement of [3H]ZM241385 from human A2A adenosine receptor expressed in CHO cells at 1 uM after 60 mins by scintillation counting analysis. Type of assay: cell-based. The method, boiled down:
(§3)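 Human A2A CHO membranes (50 μg protein) incubated with 1 nM [3H]ZM-241385 in 50 mM Tris-HCl, 10 mM MgCl2, pH 7.4, for 60 min at 4 °C, using 6–8 concentrations or 1 μM for % inhibition. Nonspecific binding defined with 1 μM ZM-241385. Ki via Cheng–Prusoff, mean SEM of four assays in duplicate.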

The test system of assay [8] is Astrocyte. The assay is described as follows: Antiapoptotic activity against Sprague-Dawley rat astrocytes assessed as reduction of oxaliplatin-induced caspase-3 activity at 1 uM after 4 hrs by fluorimetric assay. Type of assay: functional, cell-based. The method, boiled down:
(§4)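 Primary cortical astrocytes from newborn (P1–P3) rats, GFAP-positive, used 21 days after isolation and serum-starved overnight. Cells were exposed to 100 μM oxaliplatin for 4 h with test compound co-incubated. Lysates were incubated with 0.025 mM Z-DEVD-R110 at 25 °C for 30 min and read by fluorescence (ex 496/em 520 nm). Output is % of untreated control, mean SEM.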

Assay [9] concerns the target T4, Adenosine receptor A3 (Rattus norvegicus) (UniProt P28647).
T4 sequence (whole entry): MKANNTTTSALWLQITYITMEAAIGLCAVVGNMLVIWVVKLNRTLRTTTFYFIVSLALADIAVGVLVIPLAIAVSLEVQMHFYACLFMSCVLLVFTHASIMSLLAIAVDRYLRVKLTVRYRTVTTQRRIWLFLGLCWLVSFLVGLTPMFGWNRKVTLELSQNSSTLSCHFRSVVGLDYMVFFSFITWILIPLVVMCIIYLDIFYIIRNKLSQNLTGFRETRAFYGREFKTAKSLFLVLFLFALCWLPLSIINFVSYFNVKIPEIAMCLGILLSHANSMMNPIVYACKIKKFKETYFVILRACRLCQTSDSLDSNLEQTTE
The assay is described as follows: Displacement of [125I]AB-MECA from rat A3 adenosine receptor expressed in HEK293 cells at 1 uM after 60 mins by scintillation counting analysis. Type of assay: cell-based. A digest of the protocol:
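Rat A3 receptor in HEK293 membranes (10 μg protein) incubated with 0.5 nM [125I]AB-MECA in 50 mM Tris-HCl, 10 mM MgCl2, 1 mM EDTA, pH 7.4, for 60 min at 37 °C. Nonspecific binding defined with 1 μM AB-MECA. Filtration then scintillation counting. Output is % inhibition at 1 μM.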

In assay [10] the target is T5, Adenosine receptor A3 (Homo sapiens, UniProt P0DMS8).
T5 sequence (P0DMS8 whole entry): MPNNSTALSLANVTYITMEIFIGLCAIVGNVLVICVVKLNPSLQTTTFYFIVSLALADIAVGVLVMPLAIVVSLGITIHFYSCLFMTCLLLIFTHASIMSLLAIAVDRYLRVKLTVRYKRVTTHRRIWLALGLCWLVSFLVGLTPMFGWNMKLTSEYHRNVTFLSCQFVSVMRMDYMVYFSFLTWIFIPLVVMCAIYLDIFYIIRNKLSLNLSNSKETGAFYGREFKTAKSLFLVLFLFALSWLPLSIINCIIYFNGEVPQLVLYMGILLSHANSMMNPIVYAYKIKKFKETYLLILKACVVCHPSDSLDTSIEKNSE
The assay is described as follows: Displacement of [125I]AB-MECA from human A3 adenosine receptor expressed in CHO cells after 60 mins by scintillation counting analysis. Type of assay: cell-based.

The subject of assay [11] is Astrocyte. In words: Antiapoptotic activity against Sprague-Dawley rat astrocytes assessed as reduction of oxaliplatin-induced caspase-3 activity at 0.1 to 10 uM after 4 hrs by fluorimetric assay. Type of assay: functional, cell-based. A digest of the protocol: as §4
Assay [12] relates to HT-29. In words: Antiapoptotic activity against human HT-29 cells assessed as cell viability at 10 uM after 48 hrs by MTT assay in presence of 100 uM oxaliplatin (reference value: 52.2 +/- 0.5%). Type of assay: functional. The method, boiled down: as §1
Assay [13] concerns the target T5, Adenosine receptor A3. The assay is described as follows: Inhibition of human A3 adenosine receptor transfected in CHO cells assessed as inhibition of forskolin-induced cyclic AMP production after 10 mins by competitive protein binding assay in presence of CI-IB-MECA. The class given is functional, cell-based. The method, boiled down: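 Human A3 CHO cells (1 × 10⁶/assay) preincubated 10 min at 37 °C with adenosine deaminase and Ro 20-1724. Antagonist potency measured against 100 nM Cl-IB-MECA-mediated inhibition of 1 μM forskolin-stimulated cAMP. cAMP quantified by [3H]cAMP competition binding. IC50 by sigmoid regression, mean SEM of four experiments.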

In assay [14] the test system is HT-29. In words: Antiapoptotic activity against human HT-29 cells assessed as cell viability at 10 uM after 48 hrs by MTT assay in presence of 30 uM oxaliplatin (reference value: 81.9 +/- 0.9%). Type of assay: functional. A digest of the protocol: as §1
A further assay deals with T6, Adenosine receptor A1 (Homo sapiens, UniProt P30542).
T6 sequence (P30542 whole entry): T2 sequence (whole entry)
The assay is described as follows: Displacement of [3H]DPCPX from human A1 adenosine receptor expressed in CHO cells after 120 mins by scintillation counting analysis. Type of assay: cell-based.

For assay [15], the target named is T7, Adenosine receptor A3 (Homo sapiens) (UniProt P0DMS8).
T7 sequence (whole entry): T5 sequence (P0DMS8 whole entry)
In words: Displacement of [125I]AB-MECA from human A3 adenosine receptor expressed in CHO cells at 1 uM after 60 mins by scintillation counting analysis. Type of assay: cell-based. A digest of the protocol:
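Human A3 CHO membranes (50 μg protein) incubated with 0.5 nM [125I]AB-MECA in 50 mM Tris-HCl, 10 mM MgCl2, 1 mM EDTA, pH 7.4, for 60 min at 37 °C. Nonspecific binding defined with 1 μM AB-MECA. Filtration then counting. Output is % inhibition at 1 μM.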

Assay [16] concerns the target T3, Adenosine receptor A2a. In words: Displacement of [3H]ZM241385 from human A2A adenosine receptor expressed in CHO cells after 60 mins by scintillation counting analysis. Type of assay: cell-based. The method, boiled down:
as §3

The target of another assay is T8, Adenosine receptor A2b (Homo sapiens, UniProt P29275).
T8 sequence (P29275 whole entry): T1 sequence (whole entry)
The assay is described as follows: Inhibition of human A2B adenosine receptor transfected in CHO cells assessed as inhibition of NECA-induced cyclic AMP production after 10 mins by competitive protein binding assay. The class given is cell-based. The method, boiled down:
as §2

T3 sequence (P29274 whole entry): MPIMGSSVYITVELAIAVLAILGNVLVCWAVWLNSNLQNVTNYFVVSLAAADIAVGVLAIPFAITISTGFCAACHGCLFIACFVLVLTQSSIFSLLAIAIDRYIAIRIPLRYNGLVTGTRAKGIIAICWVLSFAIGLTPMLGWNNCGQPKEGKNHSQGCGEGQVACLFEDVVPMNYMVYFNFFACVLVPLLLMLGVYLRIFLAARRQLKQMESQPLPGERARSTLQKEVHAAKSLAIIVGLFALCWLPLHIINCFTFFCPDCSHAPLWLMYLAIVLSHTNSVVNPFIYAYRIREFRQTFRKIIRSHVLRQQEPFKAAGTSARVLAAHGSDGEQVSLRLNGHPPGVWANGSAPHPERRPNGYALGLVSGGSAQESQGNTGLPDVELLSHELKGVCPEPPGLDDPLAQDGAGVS

Turning to `COc1ccc(-n2cc3nc(-c4ccccc4)nc(NC(=O)Cc4ccccc4)c3n2)cc1`, the Activity is given as 90.2% in the assay with HT-29 [1]; 95.1% with HT-29 [2]; 86.6% with HT-29 [3]; 54.8% with HT-29 [12]; 78.8% in the assay with HT-29 [14]. Further, the inhibition worked out at 2% in [4], 29% in assay [6], 18% at Adenosine receptor A2a [7] and 3% in [9]. Moreover, the viability at 10 µM with HT-29 [5] was found to be 82.2%. Moreover, the result with Astrocyte [8] and with Astrocyte [11] was Active. Also, the Ki on Adenosine receptor A3 [10] stood at 0.024 µM. Further, on Adenosine receptor A3 [13], the 50% inhibitory concentration (IC50) is 0.08 µM.
With `Cc1nc(NC(=O)c2ccccc2)c2nn(-c3ccccc3)cc2n1`, the inhibition in assay [4] was determined as 2%; in assay [6], 30%; at Adenosine receptor A2a [7], 1%; in [9] it was 6%. At Adenosine receptor A3 [10], this compound showed an inhibitory constant (Ki) of 0.0056 µM. In addition, the outcome with Astrocyte [11] was Active. Also, at Adenosine receptor A3 [13], the IC50 was determined as 0.0197 µM.
Turning to `Nc1nc(-c2ccccc2)nc2cn(-c3ccccc3)nc12`, the inhibitory constant (Ki) on Adenosine receptor A1 is 0.075 µM; on Adenosine receptor A2a [16], 0.325 µM. This compound also registered an inhibition in assay [15] of 48%. In addition, at Adenosine receptor A2b, the half-inhibitory concentration (IC50) turned out to be 0.44 µM.
On the same counts, the results for `Nc1nc(Cc2ccccc2)nc2cn(-c3ccccc3)nc12` are 0.15 µM, 0.11 µM, 39% and 0.42 µM.
Take `O=C(Cc1ccccc1)Nc1nc(-c2ccccc2)nc2cn(-c3ccccc3)nc12`: the inhibition in assay [4] came to 2%; in assay [6] it was 5%; at Adenosine receptor A2a [7], 5%; in assay [9], 2%. This compound also gave a Ki on Adenosine receptor A3 [10] of 0.018 µM. Besides, the result in the assay on Astrocyte [11] was Active. The IC50 on Adenosine receptor A3 [13] is 0.061 µM.
Regarding `COc1ccc(-n2cc3nc(-c4ccccc4)nc(NC(=O)c4ccccc4)c3n2)cc1`, the inhibition turned out to be 2% in assay [4], 3% in assay [6], 1% at Adenosine receptor A2a [7] and 12% in assay [9]. Further, the Ki at Adenosine receptor A3 [10] worked out at 0.018 µM. In the assay on Astrocyte [11], the result was Active. Besides, the IC50 on Adenosine receptor A3 [13] came out at 0.063 µM.
As for `Cc1nc(N)c2nn(-c3ccccc3)cc2n1`, the Ki on Adenosine receptor A1 was 0.07 µM; on Adenosine receptor A2a [16], 0.246 µM. Besides, the inhibition in [15] came out at 40%. Further, at Adenosine receptor A2b, the concentration for half-maximal inhibition (IC50) came out at 0.32 µM.
Turning to `Cc1nc(NC(=O)Cc2ccccc2)c2nn(-c3ccccc3)cc2n1`, the Ki was determined as 0.51 µM on Adenosine receptor A1 and 0.12 µM at Adenosine receptor A3 [10]. Besides, the inhibition in assay [4] worked out at 1%; on Adenosine receptor A2a [7], 13%.

What is called inhibition is how much of the control response was suppressed. What is called Ki is the dissociation constant of the complex between target and ligand, obtained from inhibition or displacement. A word on the IC50: it is the concentration needed to halve the response being measured.
